Measurements from different studies.
Protocols differ between the studies behind these lines.
Effect on: cell growth or viability

`O=C(Nc1cccc(C(=O)Nc2ccc3[nH]ncc3c2)c1)Nc1ccccc1C(F)(F)F` gave an IC50 of 43.7 µM (KM12; ATP luminescence; 72 h).
`CCC(C(=O)COc1c(F)c(F)cc(F)c1F)n1cc([C@@](C)(NCc2ccc3ncccc3c2)C(C)C)nn1` (stereo partly shown) gave an IC50 of > 10 µM (BESM; 72 h).
`O=C(Nc1cccc(Cl)c1)Nc1cccc(C(=O)Nc2ccc3[nH]ncc3c2)c1` gave an IC50 of > 50 µM (KM12; ATP luminescence; 72 h).
The IC50 of `CCCCC(C(=O)COc1c(F)c(F)cc(F)c1F)n1cc([C@@](C)(NCc2ccc3ncccc3c2)C2CCC2)nn1` (stereo partly shown) is reported as > 10 µM (BESM; 72 h).
With `CN1CCN(Cc2ccc(Nc3ncc(Cl)c(Nc4ccccc4S(=O)(=O)N(C)C)n3)cc2)CC1` the IC50 was 0.006 µM (PSN1).
With `CC(C)C[C@H](NC(=O)[C@H](Cc1ccccc1)NC(=O)c1cnccn1)B(O)O` the IC50 was 0.017 µM (NCI-H2110; ATP luminescence).
The IC50 of `O=C(/C=C/C=C/c1ccc2c(c1)OCO2)N1CCCCC1` is reported as 74.8 µM (COR-L23; SRB).
With `CCCCC(C(=O)COc1c(F)c(F)cc(F)c1F)n1cc([C@@](C)(NCc2ccc3ncccc3c2)C2CC2)nn1` (stereo partly shown) the IC50 was > 10 µM (BESM; 72 h).
`O=C(Cc1ccc(C(F)(F)F)cc1)Nc1cccc(C(=O)Nc2ccc3[nH]ncc3c2)c1` has an IC50 of 48.4 µM (KM12; ATP luminescence; 72 h).
The IC50 of `COc1ccc2c(c1)/C(=N/NC(=O)c1cc3ccccc3[nH]1)C(=O)N2` is reported as 17.9 µM (ZR75).
With `O=C1NCCc2[nH]c(-c3ccncc3)cc21` the IC50 was 0.286 µM (SR).
The IC50 of `O=C1Nc2ccccc2/C1=N/NC(=O)c1cc2ccccc2[nH]1` is reported as 22.7 µM (ZR75).
The IC50 of `O=C(Nc1cccc(C(=O)Nc2ccc3[nH]ncc3c2)c1)Nc1ccccc1F` is reported as 48.3 µM (KM12; ATP luminescence; 72 h).
The IC50 of `Cc1cc(Nc2ncc(Cl)c(Nc3ccccc3S(=O)(=O)C(C)C)n2)c(OC(C)C)cc1C1CCNCC1` is reported as 0.35 µM (Rh41; 72 h).
`COc1cc(Nc2nccc(-c3cnn4nc(OC)ccc34)n2)cc(C(F)(F)F)c1` gave an IC50 of 0.2 µM (CAKI-2; ATP luminescence).
For `O=C(Nc1cccc(C(=O)Nc2ccc3[nH]ncc3c2)c1)Nc1cccc(C(F)(F)F)c1`, the IC50 was 39.5 µM (KM12; ATP luminescence; 72 h).
`O=C(N/N=C1\C(=O)N(c2ccccc2)c2ccccc21)c1cc2ccccc2[nH]1` gave an IC50 of 1.32 µM (ZR75).
`CC(=O)O[C@H]1C(=O)[C@@]2(C)[C@H]([C@H](OC(=O)c3ccccc3)[C@]3(O)C[C@H](OC(=O)[C@H](O)[C@@H](NC(=O)c4ccccc4)c4ccccc4)C(C)=C1C3(C)C)[C@]1(OC(C)=O)CO[C@@H]1C[C@@H]2O` gave an IC50 of 0.0021 µM (COR-L23; SRB).
With `O=C(Nc1ccc2[nH]ncc2c1)c1cccc(NC(=O)c2cc(C(F)(F)F)ccc2F)c1` the IC50 was 26.8 µM (KM12; ATP luminescence; 72 h).
For `C[C@H]1O[C@@H](n2cc(F)c(=O)[nH]c2=O)[C@H](O)[C@@H]1O`, the IC50 was 13.2 µM (Hep3B; CCK-8; 48 h).
`O=C(Nc1ccc2[nH]ncc2c1)c1cccc(NC(=S)Nc2ccc(C(F)(F)F)cc2)c1` has an IC50 of 23.1 µM (KM12; ATP luminescence; 72 h).
The IC50 of `Cc1[nH]c(/C=C2\C(=O)Nc3ccc(S(=O)(=O)N(C)c4cccc(Cl)c4)cc32)c(C)c1C(=O)N1CCN(C)CC1` is reported as 1.84 µM (Rh41; 72 h).
